ChEMBL document CHEMBL4411287, “Discovery and optimization of a series of 3-substituted indazole derivatives as multi-target kinase inhibitors for the treatment of lung squamous cell carcinoma” (Eur J Med Chem, 2019)
Where a chain is given by its changes, count along the chain named. In brackets after ≈: the same amount, converted by molar mass. Activity calls are given as the source filed them. The calls are words filed in the database; no cut-off is given here.

Key:
NCI-H2286 [1] = test: Antiproliferative activity against human NCI-H2286 cells harboring DDR2 mutation after 72 hrs by CCK8 assay; format: functional, cell-based; details: NCI-H2286, 72 h
Summary of the method: (§1)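 Cells seeded at low density in growth medium and compounds added the next day. Incubated 72 h, then proliferation read by sulforhodamine B, MTT or CCK-8. IC50 obtained by four-parameter concentration-response curve fitting.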

NCI-H2286 [2] = test: Antitumor activity against human NCI-H2286 cells xenografted in SCID mouse assessed as tumor growth inhibition at 50 mg/kg, po qd for 10 consecutive days relative to control; format: functional; details: read-out: TGI
Summary of the method: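 NCI-H2286 xenograft established by s.c. fragment implantation. At 100-150 mm³ mice were randomized (vehicle n=10, treated n=5) and given compound orally once daily for 10 days. Tumour volume = length×width²/2, measured twice weekly. TGI taken on the final day from change in volume relative to vehicle, with Student's t-test.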

[3] = system: T1, Discoidin domain-containing receptor 2 (Homo sapiens), Q16832 [I638F]; details: NCI-H2286, 100 nM
T1 sequence (whole entry): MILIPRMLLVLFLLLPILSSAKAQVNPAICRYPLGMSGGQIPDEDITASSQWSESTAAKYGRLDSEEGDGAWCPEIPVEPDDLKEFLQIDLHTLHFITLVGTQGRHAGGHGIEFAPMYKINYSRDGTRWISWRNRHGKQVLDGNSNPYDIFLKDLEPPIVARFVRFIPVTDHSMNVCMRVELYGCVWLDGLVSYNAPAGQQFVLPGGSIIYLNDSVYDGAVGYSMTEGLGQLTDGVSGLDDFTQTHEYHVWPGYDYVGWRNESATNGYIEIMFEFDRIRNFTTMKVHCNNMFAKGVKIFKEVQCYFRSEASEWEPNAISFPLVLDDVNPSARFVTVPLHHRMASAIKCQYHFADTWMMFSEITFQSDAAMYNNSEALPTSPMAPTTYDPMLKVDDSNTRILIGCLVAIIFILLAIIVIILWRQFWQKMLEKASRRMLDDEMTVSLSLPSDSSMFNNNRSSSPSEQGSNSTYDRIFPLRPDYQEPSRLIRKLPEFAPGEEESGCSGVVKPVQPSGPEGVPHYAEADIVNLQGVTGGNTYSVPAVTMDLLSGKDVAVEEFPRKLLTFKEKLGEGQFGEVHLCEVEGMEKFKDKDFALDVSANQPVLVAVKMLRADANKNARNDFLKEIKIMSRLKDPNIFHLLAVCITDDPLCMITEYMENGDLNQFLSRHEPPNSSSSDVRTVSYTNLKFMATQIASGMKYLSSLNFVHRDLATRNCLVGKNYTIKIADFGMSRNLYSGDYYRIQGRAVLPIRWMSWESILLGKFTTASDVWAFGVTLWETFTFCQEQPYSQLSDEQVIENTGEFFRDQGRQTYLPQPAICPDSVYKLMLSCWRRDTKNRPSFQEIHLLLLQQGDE

[4] = molecular target: T2, Discoidin domain-containing receptor 2 (Homo sapiens) (UniProt Q16832); test: Inhibition of DDR2 (unknown origin) at 20 uM using poly (Glu, Tyr) 4:1 substrate after 60 mins by ELISA relative to control
T2 sequence (whole entry): T1 sequence (whole entry) with F638I
Summary of the method: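 ELISA with purified recombinant DDR2 on poly(Glu,Tyr) 4:1 precoated at 20 µg/mL. 10 µM ATP in HEPES pH 7.4 buffer with MgCl2, MnCl2, Na3VO4 and DTT, 1% DMSO; 60 min at 37 °C. Phosphotyrosine detected by PY99 and HRP anti-mouse IgG with o-phenylenediamine at A490. Inhibition = 1−A490/A490control; two separate experiments.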

KG-1 = test: Antiproliferative activity against FGFR1 fused human KG1 cells after 72 hrs by CCK8 assay; format: functional, cell-based; details: KG-1, 72 h; summary of the method: as §1
SNU-16 = test: Antiproliferative activity against FGFR2 amplified human SNU16 cells after 72 hrs by CCK8 assay; format: functional, cell-based; details: SNU-16, 72 h; summary of the method: as §1
NCI-H716 = test: Antiproliferative activity against FGFR2 amplified human NCI-H716 cells after 72 hrs by CCK8 assay; format: functional, cell-based; details: NCI-H716, 72 h; summary of the method: as §1
[5] = Antiproliferative activity against human UM-UC-14 cells harboring FGFR3 mutation after 72 hrs by CCK8 assay; format: functional, cell-based; details: UMUC14, 72 h; summary of the method: as §1
[6] = Half life in ICR(CD-1) mouse at 10 mg/kg, po administered via gavage by triple quadrupole mass spectrometric analysis; format: ADME, organism-based; details: in vivo
Summary of the method: (§2)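 Oral gavage at 1 mg/mL in 1% Tween80/water to male ICR mice (18-22 g, n=3). Plasma sampled at 0.25, 0.5, 1, 2, 4, 8 and 24 h, protein precipitated with methanol:acetonitrile (1:1) containing internal standard, and quantified by UPLC-triple quadrupole MS. AUC and MRT were taken from per-animal time-concentration curves. Cmax is the maximum plasma level and Tmax the time to reach it.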

[7] = Tmax in ICR(CD-1) mouse at 10 mg/kg, po administered via gavage by triple quadrupole mass spectrometric analysis; format: ADME, organism-based; details: in vivo
Summary of the method: (§3)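 Dosed by gavage at 1 mg/mL in 1% Tween80/water to male ICR mice, 18-22 g, n=3. Blood taken at 0.25, 0.5, 1, 2, 4, 8 and 24 h. Plasma precipitated with methanol:acetonitrile (1:1) containing internal standard, then UPLC-MS/MS on a C18 column with an ammonium acetate/formic acid–acetonitrile gradient. Tmax read directly from the data; MRT calculated per animal from concentration–time curves.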

[8] = Cmax in ICR(CD-1) mouse at 10 mg/kg, po administered via gavage by triple quadrupole mass spectrometric analysis; format: ADME, organism-based; parameters: dose 10 mg/kg, route oral; details: in vivo; summary of the method: as §2
[9] = AUC (0 to t) in ICR(CD-1) mouse at 10 mg/kg, po administered via gavage by triple quadrupole mass spectrometric analysis; format: ADME, organism-based; details: in vivo; summary of the method: as §2
[10] = AUC (0 to infinity) in ICR(CD-1) mouse at 10 mg/kg, po administered via gavage by triple quadrupole mass spectrometric analysis; format: ADME, organism-based; parameters: dose 10 mg/kg, route oral, time infinity; details: in vivo; summary of the method: as §2
[11] = MRT in ICR(CD-1) mouse at 10 mg/kg, po administered via gavage by triple quadrupole mass spectrometric analysis; format: ADME, organism-based; details: in vivo; summary of the method: as §3
[12] = Solubility of compound; format: physicochemical
[13] = Permeability in human Caco2 cells at 5 uM after 120 mins by LC-MS/MS analysis relative to control; format: ADME, cell-based; details: Caco-2, read-out: Fabs
Summary of the method: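 Caco-2 (C2BBe1) monolayers grown confluent on collagen-coated transwell membranes. Buffer is HBSS with 10 mM HEPES at pH 7.4 and pH 6.8. Compound 5 µM added to the apical or basolateral side; duplicate samples taken at 120 min and analysed by LC-MS/MS. Results given as Papp A→B and B→A and efflux ratio B→A/A→B.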

[14] = Efflux ratio of permeability in human Caco2 cells at 5 uM after 120 mins by LC-MS/MS analysis; format: ADME, cell-based; details: Caco-2
Summary of the method: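 Caco-2 (C2BBe1) monolayers grown to confluence on collagen-coated transwell polycarbonate membranes. Compound at 5 μM added apically or basolaterally in HBSS with 10 mM HEPES at pH 7.4 and 6.8. Duplicate samples taken at 120 min and analysed by LC-MS/MS. Efflux ratio = Papp(B→A)/Papp(A→B).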

Q: What does the source list for `Cc1nc(Nc2ncc(C(=O)Nc3c(C)cccc3Cl)s2)cc(N2CCN(CCO)CC2)n1` [DASATINIB]?
A: IC50 (NCI-H2286 [1]): 33.3 nM; inhibition in vivo at 50 mg/kg (NCI-H2286 [2]): 50.9%; inhibition [3]: Active

Q: With `Cn1cccc(C(=O)Nc2cccc(-c3ccc4[nH]ncc4c3)c2)c1=O` as the compound, how does the inhibition [4] read?
A: 76%

Q: With `COc1cc(CCc2cc(NC(=O)c3ccc(N4C[C@@H](C)N[C@@H](C)C4)cc3)n[nH]2)cc(OC)c1` [FEXAGRATINIB] as the compound, how does the IC50 (KG-1) read?
A: 5.8 nM

Q: And the IC50 (SNU-16)?
A: 19.6 nM

Q: And the IC50 (NCI-H716)?
A: 5.9 nM

Q: What about the IC50 [5] of the same compound?
A: 4.5 nM

Q: What does the source list for `Cc1ccc(C(=O)Nc2cc(CN3CCN(C)CC3)cc(C(F)(F)F)c2)cc1-c1ccc2c(-c3cnn(C4CC4)c3)n[nH]c2c1`?
A: half-life [6]: 1.4 h; Tmax [7]: 1.67 h; Cmax [8]: 111 ng/mL; AUC(0-t) [9]: 66.2 ng·h/mL; AUC(0-inf) [10]: 610 ng·h/mL; MRT [11]: 3.2 h; solubility [12]: 10 µM (≈ 6.14 µg/mL); Fa at 2 h, 5 µM [13]: 12%; efflux ratio at 2 h, 5 µM [14]: 42.7
